Experimental findings from ChEMBL document CHEMBL5661985, “In silico design of novel probes for the atypical opioid receptor MRGPRX2” (Nat Chem Biol, 2017) are described below.

Active and inactive are the calls of the source. The rule behind the calls is not given here.

In assay [1] the target is T1, Mas-related G-protein coupled receptor member X2 (Homo sapiens) (UniProt Q96LB1).
T1 sequence (whole entry): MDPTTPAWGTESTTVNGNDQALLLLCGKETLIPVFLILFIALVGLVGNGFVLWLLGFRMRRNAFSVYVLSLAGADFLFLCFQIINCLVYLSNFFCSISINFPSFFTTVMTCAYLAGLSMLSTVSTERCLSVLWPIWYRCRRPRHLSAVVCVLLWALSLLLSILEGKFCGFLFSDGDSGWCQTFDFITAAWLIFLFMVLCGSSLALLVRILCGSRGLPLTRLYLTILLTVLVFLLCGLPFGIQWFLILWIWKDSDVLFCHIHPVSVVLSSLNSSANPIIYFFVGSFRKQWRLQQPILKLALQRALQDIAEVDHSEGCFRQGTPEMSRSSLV
In words: Agonist activity at MRGPRX2 (unknown origin) expressed in HTLA cells assessed as induction of beta-arrestin 2 recruitment at 10 uM incubated for 18 to 24 hrs by PRESTO-Tango assay. Type of assay: functional, cell-based. The conditions noted are these: filed as agonist, time 18-24 hrs. The method in brief:
(§1)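 β-arrestin2 recruitment by PRESTO-Tango: HTLA cells transiently transfected (calcium phosphate) with codon-optimized MRGPRX2-Tango (WT or point mutant) or MRGPRB2-Tango, plated next day 20,000 cells/well on poly-L-lysine; drug in HBSS/20 mM HEPES/0.3% BSA pH 7.4 for 18–24 h; Bright-Glo luminescence (RLU); curves n=3 in triplicate, mutants n=4 in triplicate.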

Assay [2] has as its target T1, Mas-related G-protein coupled receptor member X2 (Homo sapiens). In words: Agonist activity at MRGPRX2 receptor in human LAD2 cells transfected with MRGPRX2 siRNA assessed as increase in degranulation incubated for 30 mins by beta-hexosaminidase assay. Type of assay: functional, cell-based. The method, boiled down: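 LAD2 cells (1.2 million/well) transfected with 25 nM MRGPRX2 siRNA pool or non-targeting pool, 72 h; 200,000 cells taken for β-hexosaminidase assay with EC80 concentration of agonist, 30 min 37°C; knockdown checked by qRT-PCR on 1 million cells; fold change % degranulation versus DMSO; two-way ANOVA with Sidak test.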

Assay [3] has the same target. In words: Agonist activity at MRGPRX2 receptor in human LAD2 cells assessed as increase in intracellular calcium release by FLIPR assay. The class given is functional, cell-based. The conditions noted are these: filed as agonist. The method in brief: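 LAD2 human mast cells seeded 50,000/well in Tyrode's buffer with calcium dye, 1 h before drug; 10 s baseline, drug added, fluorescence followed 120 s; expressed as fold calcium release over baseline; n=3 in triplicate.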

Assay [4] addresses Cannabinoid receptor 2 (Homo sapiens) (UniProt P34972). In words: Agonist activity at CNR2 receptor (unknown origin). Type of assay: functional. The method in brief:
(§2)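 PRESTO-Tango β-arrestin2 recruitment; HTLA cells (HEK-T stably expressing β-arrestin2-TEV and tTA-dependent luciferase) transfected by calcium phosphate with receptor-Tango construct, replated next day at 20,000 cells/well; compounds in HBSS/20 mM HEPES/0.3% BSA pH 7.4, 18–24 h; Bright-Glo luminescence after 15 min RT, read as RLU; ≥2-fold over basal scored active.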

Assay [5] deals with Prosaposin receptor GPR37 (Homo sapiens) (UniProt O15354). In words: Agonist activity at GPR37 receptor (unknown origin). Type of assay: functional. The method in brief:
as §2

For assay [6], the target named is 5-hydroxytryptamine receptor 2A (Homo sapiens) (UniProt P28223). Kind of assay: Agonist activity at HTR2 receptor (unknown origin). Type of assay: functional. The method in brief:
as §2

Assay [7] deals with Proteinase-activated receptor 2 (Homo sapiens) (UniProt P55085). Kind of assay: Agonist activity at F2R-L1 receptor (unknown origin). The method in brief:
as §2

Assay [8] addresses Beta-3 adrenergic receptor (Homo sapiens) (UniProt P13945). In words: Agonist activity at ADRB3 receptor (unknown origin). Type of assay: functional. The method in brief: as §2
The target of assay [9] is G-protein coupled receptor 15 (Homo sapiens) (UniProt P49685). In words: Agonist activity at GPR15 receptor (unknown origin). The class given is functional. The method, boiled down:
as §2

Assay [10] addresses Alpha-2C adrenergic receptor (Homo sapiens) (UniProt P18825). In words: Agonist activity at ADRA2C receptor (unknown origin). The method, boiled down:
as §2

Assay [11] has as its target Melanin-concentrating hormone receptor 2 (Homo sapiens) (UniProt Q969V1). Kind of assay: Agonist activity at MCHR2 receptor (unknown orgini). The class given is functional. The method, boiled down:
as §2

Assay [12] concerns the target Type-1 angiotensin II receptor (Homo sapiens) (UniProt P30556). In words: Agonist activity at AGTR1 receptor (unknown origin). The class given is functional. The method in brief:
as §2

Assay [13] concerns the target D(4) dopamine receptor (Homo sapiens) (UniProt P21917). Kind of assay: Agonist activity at DRD4 receptor (unknown origin). The class given is functional. The method in brief: as §2
In assay [14] the target is Pituitary adenylate cyclase-activating polypeptide type I receptor (Homo sapiens) (UniProt P41586). Kind of assay: Agonist activity at ADCYAP1 receptor (unknown origin). The method in brief: as §2
In assay [15] the target is Alpha-1B adrenergic receptor (Homo sapiens) (UniProt P35368). In words: Agonist activity at ADRA1B receptor (unknown origin). The class given is functional. The method, boiled down:
as §2

Assay [16] has as its target Beta-1 adrenergic receptor (Homo sapiens) (UniProt P08588). In words: Agonist activity at ADRB1 receptor (unknown origin). Type of assay: functional. The method, boiled down: as §2
Assay [17] deals with Alpha-1A adrenergic receptor (Homo sapiens) (UniProt P35348). In words: Agonist activity at ADRA1A receptor (unknown origin). The class given is functional. The method, boiled down:
as §2

Assay [18] has as its target 5-hydroxytryptamine receptor 1A (Homo sapiens) (UniProt P08908). In words: Agonist activity at HTR1A receptor (unknown origin). The class given is functional. The method, boiled down:
as §2

Assay [19] addresses Gastrin-releasing peptide receptor (Homo sapiens) (UniProt P30550). In words: Agonist activity at GRPR (unknown origin). The class given is functional. The method in brief: as §2
The target in assay [20] is Muscarinic acetylcholine receptor M2 (Homo sapiens) (UniProt P08172). In words: Agonist activity at CHRM2 receptor (unknown origin). Type of assay: functional. The method, boiled down:
as §2

For assay [21], the target named is T1, Mas-related G-protein coupled receptor member X2 (Homo sapiens). In words: Agonist activity at MRGPRX2 receptor in human LAD2 cells assessed as increase in degranulation incubated for 30 mins by beta-hexosaminidase assay. The class given is functional, cell-based. The conditions noted are these: filed as agonist. The method in brief: (§3)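 β-Hexosaminidase release: LAD2 cells in fresh medium 18 h, washed in Tyrode's buffer pH 7.4, 10,000 cells/well; drug (single concentration or 8-point curve) added in triplicate, 30 min 37°C; supernatant and Triton X-100 lysate each reacted with NAG in citrate pH 4.5 for 90 min 37°C, stopped with carbonate pH 10, A405; % release = released/total ×100, minus vehicle.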

The target in assay [22] is Alpha-1D adrenergic receptor (Homo sapiens) (UniProt P25100). Kind of assay: Agonist activity at ADRA1D receptor (unknown origin). Type of assay: functional. The method in brief:
as §2

Assay [23] deals with Glucagon-like peptide 1 receptor (Homo sapiens) (UniProt P43220). Kind of assay: Agonist activity at GLP1R (unknown origin). The class given is functional. The method in brief: as §2
Assay [24] addresses Lutropin-choriogonadotropic hormone receptor (Homo sapiens) (UniProt P22888). In words: Agonist activity at LHCGR (unknown origin). Type of assay: functional. The method, boiled down:
as §2

The target of assay [25] is T2, Mas-related G-protein coupled receptor member X2 (Homo sapiens, UniProt Q96LB1).
T2 sequence (Q96LB1 whole entry): T1 sequence (whole entry)
In words: Agonist activity at MRGPRX2 (unknown origin) expressed in HTLA cells assessed as induction of beta-arrestin 2 recruitment incubated for 18 to 24 hrs by PRESTO-Tango assay. The class given is functional, cell-based. On the technique in general: Activated receptors often draw arrestin, which recruitment assays turn into a signal.

The target of assay [26] is Glucose-dependent insulinotropic receptor (Homo sapiens) (UniProt Q8TDV5). In words: Agonist activity at GPR119 receptor (unknown origin). Type of assay: functional. The method in brief:
as §2

Assay [27] deals with T2, Mas-related G-protein coupled receptor member X2. Kind of assay: Agonist activity at N-terminal Flag-tagged human MRGPRX2 receptor expressed in tetracycline-induced FLP-IN/T-REX 293 cells assessed as increase in intracellular calcium release by FLIPR assay. Type of assay: functional, cell-based. For orientation: A change in cytosolic calcium serves as a functional read-out for many receptors and channels.

Assay [28] deals with T1, Mas-related G-protein coupled receptor member X2 (Homo sapiens). In words: Agonist activity at N-terminal Flag-tagged human MRGPRX2 receptor expressed in HEK-T cells assessed as increase in intracellular calcium release by FLIPR assay. Type of assay: functional, cell-based. The conditions noted are these: HEK-T cell. The method in brief:
(§4)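 FLIPR calcium: FLP-IN/T-REX HEK-293-T stable line with N-terminal FLAG codon-optimized receptor, induced 24 h with 1 μg/mL tetracycline in 1% dialyzed FBS (uninduced cells as control); FLIPR calcium dye plus 2.5 mM probenecid 1 h 37°C; 10 s baseline, then drug in HBSS/20 mM HEPES/probenecid pH 7.4, 16-point curve 10 μM to 0.003 nM; fluorescence 120 s; fold over basal, n=3 triplicate.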

For assay [29], the system named is HTLA. Kind of assay: Agonist activity at MRGPRX2 D184E mutant (unknown origin) expressed in HTLA cells assessed as induction of beta-arrestin 2 recruitment incubated for 18 to 24 hrs by PRESTO-Tango assay. The class given is cell-based. The conditions noted are these: Homo sapiens, time 18-24 hrs. The method in brief:
as §1

Assay [30] concerns HTLA. Kind of assay: Agonist activity at MRGPRX2 E164D mutant (unknown origin) expressed in HTLA cells assessed as induction of beta-arrestin 2 recruitment incubated for 18 to 24 hrs by PRESTO-Tango assay. Type of assay: cell-based. The conditions noted are these: Homo sapiens, filed as agonist, time 18-24 hrs. The method in brief: as §1
Assay [31] deals with T1, Mas-related G-protein coupled receptor member X2 (Homo sapiens). Kind of assay: Agonist activity at N-terminal Flag-tagged human MRGPRX2 receptor expressed in tetracycline-induced HEK-T cells assessed as increase in intracellular calcium release by FLIPR assay. The class given is functional, cell-based. The conditions noted are these: HEK-T cell, filed as agonist. The method, boiled down: as §4

Assay [32] shares this target. Kind of assay: Agonist activity at MRGPRX2 receptor in human LAD2 cells assessed as increase in degranulation incubated for 30 mins in presence of naloxone by beta-hexosaminidase assay. The class given is functional, cell-based. The method, boiled down: as §3

Chain of Glucose-dependent insulinotropic receptor (Homo sapiens) (Q8TDV5 whole entry): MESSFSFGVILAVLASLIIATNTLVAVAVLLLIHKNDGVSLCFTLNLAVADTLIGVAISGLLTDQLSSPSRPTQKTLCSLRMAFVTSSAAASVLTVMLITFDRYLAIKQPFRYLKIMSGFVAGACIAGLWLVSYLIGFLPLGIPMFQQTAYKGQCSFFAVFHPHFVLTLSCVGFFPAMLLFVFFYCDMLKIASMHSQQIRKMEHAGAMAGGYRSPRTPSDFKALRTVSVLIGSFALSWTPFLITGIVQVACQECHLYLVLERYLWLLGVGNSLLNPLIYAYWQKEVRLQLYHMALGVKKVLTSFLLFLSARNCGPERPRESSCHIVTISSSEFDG
Chain of Melanin-concentrating hormone receptor 2 (Homo sapiens) (Q969V1 whole entry): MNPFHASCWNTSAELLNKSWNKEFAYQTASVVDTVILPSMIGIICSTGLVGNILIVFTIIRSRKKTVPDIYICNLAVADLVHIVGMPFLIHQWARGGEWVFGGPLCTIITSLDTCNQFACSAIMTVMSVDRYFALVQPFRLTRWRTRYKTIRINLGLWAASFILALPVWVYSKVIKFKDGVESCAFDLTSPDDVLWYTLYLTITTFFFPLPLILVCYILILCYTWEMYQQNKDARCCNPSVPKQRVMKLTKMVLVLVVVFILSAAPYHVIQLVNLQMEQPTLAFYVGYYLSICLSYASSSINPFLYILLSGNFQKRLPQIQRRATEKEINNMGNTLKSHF
Chain of Alpha-1B adrenergic receptor (Homo sapiens) (P35368 whole entry): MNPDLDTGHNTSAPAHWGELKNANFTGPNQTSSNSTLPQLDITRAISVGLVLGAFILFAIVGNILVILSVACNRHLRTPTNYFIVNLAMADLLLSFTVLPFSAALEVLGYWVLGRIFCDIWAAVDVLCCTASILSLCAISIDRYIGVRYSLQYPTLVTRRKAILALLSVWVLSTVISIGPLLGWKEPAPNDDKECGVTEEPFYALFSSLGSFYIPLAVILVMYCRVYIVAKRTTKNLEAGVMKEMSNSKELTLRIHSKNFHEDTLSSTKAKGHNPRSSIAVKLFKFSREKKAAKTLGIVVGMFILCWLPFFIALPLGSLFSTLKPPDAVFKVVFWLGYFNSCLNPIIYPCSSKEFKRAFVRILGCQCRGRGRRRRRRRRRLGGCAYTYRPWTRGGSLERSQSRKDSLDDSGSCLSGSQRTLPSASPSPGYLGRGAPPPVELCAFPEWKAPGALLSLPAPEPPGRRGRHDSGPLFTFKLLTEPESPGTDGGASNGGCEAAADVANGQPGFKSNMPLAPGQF
Chain of 5-hydroxytryptamine receptor 1A (Homo sapiens) (P08908 whole entry): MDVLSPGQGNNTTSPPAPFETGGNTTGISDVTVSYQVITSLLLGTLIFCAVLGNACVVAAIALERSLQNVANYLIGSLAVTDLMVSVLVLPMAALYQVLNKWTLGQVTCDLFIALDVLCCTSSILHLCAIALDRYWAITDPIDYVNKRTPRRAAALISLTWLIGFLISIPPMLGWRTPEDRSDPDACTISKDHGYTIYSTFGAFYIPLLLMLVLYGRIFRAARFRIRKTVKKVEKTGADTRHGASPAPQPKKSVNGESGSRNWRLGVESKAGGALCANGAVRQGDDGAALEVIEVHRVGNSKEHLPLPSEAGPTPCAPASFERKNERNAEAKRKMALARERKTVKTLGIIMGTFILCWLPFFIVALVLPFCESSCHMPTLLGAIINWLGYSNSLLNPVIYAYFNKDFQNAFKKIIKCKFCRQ
Chain of Proteinase-activated receptor 2 (Homo sapiens) (P55085 whole entry): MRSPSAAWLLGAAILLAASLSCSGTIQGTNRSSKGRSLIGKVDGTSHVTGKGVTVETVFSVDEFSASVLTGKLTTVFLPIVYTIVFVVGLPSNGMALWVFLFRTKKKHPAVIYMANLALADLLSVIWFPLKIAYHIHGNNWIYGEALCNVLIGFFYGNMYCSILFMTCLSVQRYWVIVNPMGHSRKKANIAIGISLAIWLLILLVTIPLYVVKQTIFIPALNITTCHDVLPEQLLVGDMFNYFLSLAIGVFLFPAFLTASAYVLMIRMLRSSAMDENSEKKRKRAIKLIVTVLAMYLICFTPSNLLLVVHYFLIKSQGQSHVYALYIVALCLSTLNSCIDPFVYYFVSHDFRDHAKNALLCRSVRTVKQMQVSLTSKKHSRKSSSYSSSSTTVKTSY
Chain of Alpha-1A adrenergic receptor (Homo sapiens) (P35348 whole entry): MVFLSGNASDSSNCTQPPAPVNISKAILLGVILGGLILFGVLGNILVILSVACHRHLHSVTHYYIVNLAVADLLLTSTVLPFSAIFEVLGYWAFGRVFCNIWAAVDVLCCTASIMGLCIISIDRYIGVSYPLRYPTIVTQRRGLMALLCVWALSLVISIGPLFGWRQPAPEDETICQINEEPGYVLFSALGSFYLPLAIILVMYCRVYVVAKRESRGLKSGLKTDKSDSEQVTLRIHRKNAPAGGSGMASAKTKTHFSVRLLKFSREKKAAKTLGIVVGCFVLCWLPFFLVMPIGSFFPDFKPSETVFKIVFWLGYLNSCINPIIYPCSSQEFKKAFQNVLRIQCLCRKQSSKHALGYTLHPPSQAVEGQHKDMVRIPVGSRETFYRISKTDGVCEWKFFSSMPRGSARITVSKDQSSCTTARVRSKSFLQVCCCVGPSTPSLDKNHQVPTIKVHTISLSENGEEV
Chain of Beta-3 adrenergic receptor (Homo sapiens) (P13945 whole entry, looked up): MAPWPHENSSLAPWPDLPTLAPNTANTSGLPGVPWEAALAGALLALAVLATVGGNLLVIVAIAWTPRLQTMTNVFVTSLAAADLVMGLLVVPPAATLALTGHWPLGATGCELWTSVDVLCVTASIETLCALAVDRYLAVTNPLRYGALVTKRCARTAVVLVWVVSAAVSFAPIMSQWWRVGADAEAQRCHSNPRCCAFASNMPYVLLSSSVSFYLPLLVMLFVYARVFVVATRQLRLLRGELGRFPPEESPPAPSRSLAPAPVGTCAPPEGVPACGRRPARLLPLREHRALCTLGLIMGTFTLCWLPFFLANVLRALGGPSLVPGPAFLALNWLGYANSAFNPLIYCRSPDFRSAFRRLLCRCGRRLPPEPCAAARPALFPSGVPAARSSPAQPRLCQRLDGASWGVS
Chain of Muscarinic acetylcholine receptor M2 (Homo sapiens) (P08172 whole entry): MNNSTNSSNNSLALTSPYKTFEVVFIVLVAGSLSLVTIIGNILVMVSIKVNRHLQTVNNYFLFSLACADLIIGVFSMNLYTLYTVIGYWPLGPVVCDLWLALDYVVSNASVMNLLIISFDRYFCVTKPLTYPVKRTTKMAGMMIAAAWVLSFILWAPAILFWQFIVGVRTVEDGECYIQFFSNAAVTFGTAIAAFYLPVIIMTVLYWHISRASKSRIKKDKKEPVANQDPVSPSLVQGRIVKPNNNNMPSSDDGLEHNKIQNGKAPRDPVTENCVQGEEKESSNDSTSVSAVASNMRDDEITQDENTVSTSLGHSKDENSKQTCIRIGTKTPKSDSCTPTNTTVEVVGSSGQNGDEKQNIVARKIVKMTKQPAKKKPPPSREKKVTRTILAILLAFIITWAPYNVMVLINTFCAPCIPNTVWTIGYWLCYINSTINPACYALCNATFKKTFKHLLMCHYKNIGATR
Chain of Alpha-1D adrenergic receptor (Homo sapiens) (P25100 whole entry): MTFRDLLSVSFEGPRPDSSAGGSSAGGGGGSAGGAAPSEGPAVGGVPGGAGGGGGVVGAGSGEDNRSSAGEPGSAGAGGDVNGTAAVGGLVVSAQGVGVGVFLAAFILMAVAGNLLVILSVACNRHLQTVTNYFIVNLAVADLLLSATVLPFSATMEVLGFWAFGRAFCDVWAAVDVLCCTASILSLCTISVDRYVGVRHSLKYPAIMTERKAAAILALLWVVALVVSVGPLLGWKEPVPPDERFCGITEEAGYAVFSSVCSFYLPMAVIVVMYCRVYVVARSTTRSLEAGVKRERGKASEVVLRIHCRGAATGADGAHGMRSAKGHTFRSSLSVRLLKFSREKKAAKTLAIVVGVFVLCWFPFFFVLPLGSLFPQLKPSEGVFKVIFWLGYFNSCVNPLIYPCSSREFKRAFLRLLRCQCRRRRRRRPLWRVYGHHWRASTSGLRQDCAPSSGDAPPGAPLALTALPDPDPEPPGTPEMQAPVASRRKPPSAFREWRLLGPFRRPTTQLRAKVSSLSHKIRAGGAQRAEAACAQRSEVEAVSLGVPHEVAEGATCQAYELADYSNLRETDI
Chain of Cannabinoid receptor 2 (Homo sapiens) (P34972 whole entry): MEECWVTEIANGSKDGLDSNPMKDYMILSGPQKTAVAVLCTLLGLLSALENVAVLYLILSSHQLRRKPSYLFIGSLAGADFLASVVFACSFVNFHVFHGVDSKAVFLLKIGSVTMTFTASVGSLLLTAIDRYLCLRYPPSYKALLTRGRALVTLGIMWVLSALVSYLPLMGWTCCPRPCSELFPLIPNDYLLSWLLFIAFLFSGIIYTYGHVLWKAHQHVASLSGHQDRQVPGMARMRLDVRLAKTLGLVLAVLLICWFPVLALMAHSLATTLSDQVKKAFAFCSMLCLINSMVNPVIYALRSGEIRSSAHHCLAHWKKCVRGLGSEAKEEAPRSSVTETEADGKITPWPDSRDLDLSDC
Chain of Alpha-2C adrenergic receptor (Homo sapiens) (P18825 whole entry): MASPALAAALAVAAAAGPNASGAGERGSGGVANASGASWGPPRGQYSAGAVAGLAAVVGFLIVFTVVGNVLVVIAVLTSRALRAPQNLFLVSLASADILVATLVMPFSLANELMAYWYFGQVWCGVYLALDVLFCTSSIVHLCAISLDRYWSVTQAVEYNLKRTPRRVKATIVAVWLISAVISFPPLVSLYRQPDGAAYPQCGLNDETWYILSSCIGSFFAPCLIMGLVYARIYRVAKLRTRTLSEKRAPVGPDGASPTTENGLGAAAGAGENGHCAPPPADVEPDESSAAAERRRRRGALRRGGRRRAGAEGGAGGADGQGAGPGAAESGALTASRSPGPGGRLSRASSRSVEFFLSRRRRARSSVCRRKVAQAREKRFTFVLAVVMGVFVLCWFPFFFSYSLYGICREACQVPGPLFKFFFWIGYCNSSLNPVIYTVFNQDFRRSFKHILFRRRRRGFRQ

On to `CN(C)C1CCN(c2cc(-c3ccccc3)nc3ccnn23)C1` (racemic), for which the outcome in assay [1] and in assay [3] was Active. Moreover, the outcome in assay [2] was inactive.

As to `CN(C)[C@@H]1CCN(c2cc(-c3ccccc3)nc3ccnn23)C1` [(R)-ZINC-3573], the result in [4], in assay [5], in assay [6], in [7], in assay [8] and in assay [9] was inactive. In addition, the result in assay [10], in assay [11], in [12], in assay [13], in assay [14] and in [15] was inactive. Besides, the outcome in assay [16], in assay [17], in [18], in assay [19], in assay [20] and in assay [22] was inactive. Besides, the result in assay [23], in assay [24] and in [26] was inactive. The outcome in [21] was Active. For the same molecule, the EC50 in assay [25] (read-out: EC50) was determined as 0.74 µM; in [27] (read-out: EC50), 1 µM.

In the case of `CN1CC[C@@]23CCCC[C@@H]2[C@@H]1Cc1ccc(O)cc13` [DEXTRORPHAN], the outcome in assay [28] and in assay [29] was inactive. Also, the outcome in assay [30] and in assay [31] was Active. The EC50 in assay [25] (read-out: EC50) is 4.3 µM; in assay [25] (read-out: pEC50 (converted)), 4.17 µM; in assay [27] (read-out: EC50), 6 µM; in assay [27] (read-out: pEC50 (converted)), 3.89 µM.

Consider `CN1CC[C@]23c4c5ccc(O)c4O[C@H]2[C@@H](O)C=C[C@H]3[C@H]1C5` [MORPHINE], for which the result in assay [2], in assay [32] and in assay [29] was inactive. Besides, the result in [3], in [21] and in assay [30] was Active. Besides, the EC50 is 6.4 µM in [25] (read-out: EC50), 6.17 µM in [25] (read-out: pEC50 (converted)) and 7 µM in assay [27] (read-out: EC50).
